pKi: −log10 of the molar value.
Tests used:
[1] = system: Kidney; assay: Drug uptake in ddY mouse kidney at 370 kBq/100 ul, iv at 10 mins by gamma-counting analysis; assay type: ADME, organism-based; details: in vivo
How it was run: (§1)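 Normal male ddY mice (5 weeks, 20−22 g, n = 5) received 370 kBq of tracer in 100 μL saline with 5% EtOH via tail vein. Mice were sacrificed at set times after injection, and organs were excised, weighed and γ-counted against diluted injectate aliquots. Values are %ID per gram, except stomach and intestine as %ID per organ, given as mean ± SD of 5 mice.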

[2] = system: Lung; assay: Drug uptake in ddY mouse lung at 370 kBq/100 ul, iv at 60 mins by gamma-counting analysis; assay type: ADME, organism-based; details: in vivo, 1 h; how it was run: as §1
[3] = system: Spleen; assay: Drug uptake in ddY mouse spleen at 370 kBq/100 ul, iv at 30 mins by gamma-counting analysis; assay type: ADME, organism-based; details: in vivo, 0.5 h; how it was run: as §1
[4] = system: Liver; assay: Drug uptake in ddY mouse liver at 370 kBq/100 ul, iv at 30 mins by gamma-counting analysis; assay type: ADME, organism-based; details: in vivo, 0.5 h; how it was run: as §1
[5] = system: Liver; assay: Drug uptake in ddY mouse liver at 370 kBq/100 ul, iv at 60 mins by gamma-counting analysis; assay type: ADME, organism-based; details: in vivo, 1 h; how it was run: as §1
[6] = Displacement of [125I]IMPY from amyloid beta (1 to 42) fibrils after 2 hrs by gamma-counting analysis
How it was run: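 Competition binding with aggregated Aβ1-42 fibrils (60 nM final) and [125I]IMPY. Inhibitors were tested at 10⁻⁵–10⁻¹⁰ M (in ethanol) in 0.2 M PBS, pH 7.4, 1 mL, for 2 h at 37 °C with shaking. Nonspecific binding was defined with 1 μM IMPY. Bound ligand was collected by GF/B filtration and γ-counted. Ki was derived from IC50 via Cheng–Prusoff.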

[7] = system: Liver; assay: Drug uptake in ddY mouse liver at 370 kBq/100 ul, iv at 2 mins by gamma-counting analysis; assay type: ADME, organism-based; details: in vivo; how it was run: as §1
[8] = system: Heart; assay: Drug uptake in ddY mouse heart at 370 kBq/100 ul, iv at 60 mins by gamma-counting analysis; assay type: ADME, organism-based; details: in vivo, 1 h; how it was run: as §1
[9] = system: Bone; assay: Drug uptake in ddY mouse bone at 370 kBq/100 ul, iv at 10 mins by gamma-counting analysis; assay type: ADME, organism-based, Bone element; details: in vivo; how it was run: as §1
[10] = system: Blood; assay: Drug uptake in ddY mouse blood at 370 kBq/100 ul, iv at 10 mins by gamma-counting analysis; assay type: ADME, organism-based; details: in vivo; how it was run: as §1
[11] = system: Brain; assay: Drug uptake in healthy human brain at 370 kBq/100 ul after 1 hr by immunohistochemical staining method; assay type: ADME, tissue-based
How it was run: (§2)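 Paraffin sections of brain were used: C57BL6 mice (wild-type, 12 months), human AD (person) and normal human. Sections were deparaffinized through xylene and graded ethanol, then equilibrated 30 min in PBS (0.2 M, pH 7.4). Incubated 1 h at room temperature with tracer, 370 kBq/100 μL, washed 1 min in 50% ethanol and rinsed with water. Imaging plate exposed overnight. Plaques confirmed by thioflavin-S or anti-Aβ1-42 monoclonal immunostaining.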

[12] = system: Brain; assay: Drug uptake in healthy human brain at 370 kBq/100 ul after 1 hr by autoradiographic analysis; assay type: ADME, tissue-based; how it was run: as §2
[13] = system: Intestine; assay: Drug uptake in ddY mouse intestine at 370 kBq/100 ul, iv at 30 mins by gamma-counting analysis; assay type: ADME, organism-based; details: in vivo, 0.5 h; how it was run: as §1
[14] = system: Kidney; assay: Drug uptake in ddY mouse kidney at 370 kBq/100 ul, iv at 60 mins by gamma-counting analysis; assay type: ADME, organism-based; details: in vivo, 1 h; how it was run: as §1
[15] = system: Kidney; assay: Drug uptake in ddY mouse kidney at 370 kBq/100 ul, iv at 30 mins by gamma-counting analysis; assay type: ADME, organism-based; details: in vivo, 0.5 h; how it was run: as §1
[16] = system: Brain; assay: Drug uptake in transgenic C57BL6 mouse brain expressing APP Swedish mutant at 40.7 MBq, iv at 2 mins by microPET imaging; assay type: ADME, organism-based; details: in vivo
[17] = system: Brain; assay: Ratio of drug uptake in brain at 2 mins to drug uptake in 20 mins in wild type C57BL6 mouse; assay type: ADME, tissue-based; details: in vivo
[18] = system: Brain; assay: Ratio of drug uptake in brain at 2 mins to drug uptake in 20 mins in transgenic C57BL6 mouse expressing APP Swedish mutant; assay type: ADME, tissue-based; details: in vivo
[19] = system: Hippocampus; assay: Drug uptake in transgenic C57BL6 mouse hippocampus expressing APP Swedish mutant at 40.7 MBq, iv at 60 mins by microPET imaging; assay type: ADME, organism-based; details: in vivo, 1 h
[20] = system: Cortex; assay: Drug uptake in transgenic C57BL6 mouse cortex expressing APP Swedish mutant at 40.7 MBq, iv at 60 mins by microPET imaging; assay type: ADME, organism-based; details: in vivo, 1 h
[21] = system: Brain; assay: Drug uptake in wild type C57BL6 mouse brain at 40.7 MBq, iv up to 60 mins by microPET imaging; assay type: ADME, organism-based; details: in vivo, 1 h
[22] = system: Brain; assay: Drug uptake in wild type C57BL6 mouse brain at 40.7 MBq, iv at 2 mins by microPET imaging; assay type: ADME, organism-based; details: in vivo

## CN(C)c1ccc(-c2nc3cc(OCCOCCOCC[18F])ccc3o2)cc1
[1]
  Drug uptake: 5.18 % ID/g
[2]
  Drug uptake: 3.22 % ID/g
[3]
  Drug uptake: 2.53 % ID/g
[4]
  Drug uptake: 9.2 % ID/g
[5]
  Drug uptake: 6.92 % ID/g
[6]
  pKi: 8.41
[7]
  Drug uptake: 13.04 % ID/g
[8]
  Drug uptake: 3.13 % ID/g
[9]
  Drug uptake: 1.07 % ID/g
[10]
  Drug uptake: 2.26 % ID/g
[11]
  Drug uptake: Not Active
[12]
  Drug uptake: Not Active
[13]
  Drug uptake: 22.59 % ID/g
[14]
  Drug uptake: 3.68 % ID/g
[15]
  Drug uptake: 4.08 % ID/g

## CNc1ccc(-c2nc3cc(OCCOCCOCC[18F])ccc3o2)cc1
[1]
  Drug uptake: 8.45 % ID/g
[2]
  Drug uptake: 5.22 % ID/g
[3]
  Drug uptake: 3.92 % ID/g
[4]
  Drug uptake: 19.31 % ID/g
[5]
  Drug uptake: 13.06 % ID/g
[6]
  pKi: 8.03
[7]
  Drug uptake: 20.28 % ID/g
[8]
  Drug uptake: 4.32 % ID/g
[9]
  Drug uptake: 2.32 % ID/g
[10]
  Drug uptake: 3.46 % ID/g
[11]
  Drug uptake: Not Active
[12]
  Drug uptake: Not Active
[16]
  Drug uptake: Active
[17]
  Ratio: 1.77
[18]
  Ratio: 1.21
[19]
  Drug uptake: Active
[20]
  Drug uptake: Active
[21]
  Drug uptake: Not Active
[22]
  Drug uptake: Active
[13]
  Drug uptake: 23.92 % ID/g
[14]
  Drug uptake: 5.4 % ID/g
[15]
  Drug uptake: 6.84 % ID/g
